Data published in ChEMBL document CHEMBL1177725, “6-(3,4-dichlorophenyl)-1-[(methyloxy)methyl]-3-azabicyclo[4.1.0]heptane: a new potent and selective triple reuptake inhibitor” (J Med Chem, 2010).
The source made the active and inactive calls. No cut-off for these calls is given here.

Tests used:
Mus musculus [1] = test: Potentiation of 5-hydroxytryptophan-induced stereotypic behavior in mouse at 10 mg/kg, po administered 2 hrs before 5-hydroxytryptophan challenge measured for 30 mins; type: functional, organism-based; parameters: dose 10 mg/kg
How it was run: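 Mice were dosed orally at 3, 10 or 30 mg/kg 120 min before an ip injection of 5-HTP (100 mg/kg). Each mouse was then placed alone in a perspex box, and 5-HTP-induced stereotyped behaviour was assessed.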

Cytochrome P450 2C19 = Cytochrome P450 2C19 (Homo sapiens, UniProt P33261); test: Inhibition of human CYP2C19 after 10 mins; type: ADME
Sequence of Cytochrome P450 2C19 (P33261 whole entry): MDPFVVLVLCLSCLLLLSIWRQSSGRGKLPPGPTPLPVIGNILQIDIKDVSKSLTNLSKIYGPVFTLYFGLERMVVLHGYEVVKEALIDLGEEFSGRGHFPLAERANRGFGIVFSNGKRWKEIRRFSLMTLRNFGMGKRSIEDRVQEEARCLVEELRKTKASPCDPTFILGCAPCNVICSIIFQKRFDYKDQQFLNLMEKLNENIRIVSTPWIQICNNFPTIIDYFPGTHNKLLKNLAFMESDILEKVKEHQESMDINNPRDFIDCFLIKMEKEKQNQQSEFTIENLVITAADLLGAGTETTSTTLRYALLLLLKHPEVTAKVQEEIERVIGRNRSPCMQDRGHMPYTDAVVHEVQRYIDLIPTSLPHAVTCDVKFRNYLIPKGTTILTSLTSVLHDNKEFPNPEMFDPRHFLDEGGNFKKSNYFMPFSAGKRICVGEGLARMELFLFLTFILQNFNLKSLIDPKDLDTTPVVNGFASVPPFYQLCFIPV
How it was run: (§1)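 Recombinant human CYP bactosomes (0.1 mg/mL) were pre-incubated 10 min at 37 °C in 50 mM phosphate pH 7.4 with compound (0.1–10 μM) and a fluorogenic substrate. Substrates: ethoxyresorufin 0.5 μM (1A2), FCA 50 μM (2C9), BMC 10 μM (2C19), MMC 10 μM (2D6), DEF 1 μM or 7-BQ 25 μM (3A4). Adding an NADPH-regenerating system started the reaction, and metabolite fluorescence was read over 10 min. The IC50 came from rate as percent of control; miconazole served as positive control, with triplicates.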

[2] = biological target: Sodium-dependent dopamine transporter (Homo sapiens, UniProt Q01959); test: Displacement of [N-methyl-3H]WIN-35428 from human recombinant DAT expressed in pig LLCPK cells after 2 hrs by liquid scintillation counting; type: cell-based
Sequence of Sodium-dependent dopamine transporter (Q01959 whole entry): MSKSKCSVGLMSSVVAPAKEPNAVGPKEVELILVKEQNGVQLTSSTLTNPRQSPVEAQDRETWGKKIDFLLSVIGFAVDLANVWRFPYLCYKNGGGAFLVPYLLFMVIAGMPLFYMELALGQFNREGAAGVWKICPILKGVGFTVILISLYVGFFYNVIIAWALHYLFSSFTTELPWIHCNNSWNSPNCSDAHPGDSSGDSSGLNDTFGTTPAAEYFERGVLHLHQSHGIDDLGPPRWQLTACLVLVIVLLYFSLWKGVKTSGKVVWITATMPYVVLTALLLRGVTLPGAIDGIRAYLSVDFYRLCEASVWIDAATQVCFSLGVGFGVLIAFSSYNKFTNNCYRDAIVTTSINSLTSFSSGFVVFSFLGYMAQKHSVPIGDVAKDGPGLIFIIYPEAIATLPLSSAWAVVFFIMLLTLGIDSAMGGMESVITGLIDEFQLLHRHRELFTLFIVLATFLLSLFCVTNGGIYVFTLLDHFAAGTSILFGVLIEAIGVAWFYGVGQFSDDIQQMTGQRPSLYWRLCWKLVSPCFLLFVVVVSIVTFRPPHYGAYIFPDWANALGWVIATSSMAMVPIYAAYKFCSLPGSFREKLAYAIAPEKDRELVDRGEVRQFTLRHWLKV

Cytochrome P450 2C9 = Cytochrome P450 2C9 (Homo sapiens, UniProt P11712); test: Inhibition of human CYP2C9 after 10 mins; type: ADME; how it was run: as §1
Sequence of Cytochrome P450 2C9 (P11712 whole entry): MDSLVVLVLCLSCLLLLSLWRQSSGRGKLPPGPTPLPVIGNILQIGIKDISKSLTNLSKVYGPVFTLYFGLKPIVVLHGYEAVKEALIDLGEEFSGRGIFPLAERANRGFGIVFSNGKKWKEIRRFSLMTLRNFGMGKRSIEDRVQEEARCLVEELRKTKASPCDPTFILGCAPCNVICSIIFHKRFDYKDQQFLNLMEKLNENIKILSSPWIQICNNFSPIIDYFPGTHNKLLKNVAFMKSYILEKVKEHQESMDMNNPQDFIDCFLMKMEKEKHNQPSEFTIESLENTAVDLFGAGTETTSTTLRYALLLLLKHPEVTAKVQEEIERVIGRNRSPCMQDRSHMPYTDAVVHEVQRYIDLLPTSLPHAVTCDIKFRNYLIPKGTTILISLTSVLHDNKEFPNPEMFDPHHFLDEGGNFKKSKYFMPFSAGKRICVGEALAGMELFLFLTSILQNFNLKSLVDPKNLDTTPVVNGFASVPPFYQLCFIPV

[3] = biological target: Sodium-dependent noradrenaline transporter (Homo sapiens, UniProt P23975); test: Displacement of [N-methyl-3H]nisoxetine from human recombinant NET expressed in pig LLCPK cells after 2 hrs by liquid scintillation counting; type: cell-based
Sequence of Sodium-dependent noradrenaline transporter (P23975 whole entry): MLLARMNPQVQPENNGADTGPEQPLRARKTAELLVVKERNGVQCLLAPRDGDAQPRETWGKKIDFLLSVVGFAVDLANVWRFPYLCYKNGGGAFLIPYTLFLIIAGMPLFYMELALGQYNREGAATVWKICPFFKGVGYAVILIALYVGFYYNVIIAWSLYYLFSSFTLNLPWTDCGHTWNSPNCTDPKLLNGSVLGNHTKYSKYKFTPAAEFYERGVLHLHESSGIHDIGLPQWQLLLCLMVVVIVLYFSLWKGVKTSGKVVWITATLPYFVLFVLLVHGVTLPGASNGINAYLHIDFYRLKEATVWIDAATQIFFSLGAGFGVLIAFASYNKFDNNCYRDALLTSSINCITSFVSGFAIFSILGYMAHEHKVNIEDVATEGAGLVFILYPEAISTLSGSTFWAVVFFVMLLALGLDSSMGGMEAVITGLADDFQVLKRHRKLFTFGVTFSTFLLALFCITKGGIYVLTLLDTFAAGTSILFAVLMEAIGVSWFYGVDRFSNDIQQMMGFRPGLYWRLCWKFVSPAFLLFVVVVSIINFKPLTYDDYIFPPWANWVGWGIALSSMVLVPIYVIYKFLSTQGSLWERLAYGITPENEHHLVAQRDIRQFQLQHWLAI

Cytochrome P450 3A4 = Cytochrome P450 3A4 (Homo sapiens, UniProt P08684); test: Inhibition of human CYP3A4 after 10 mins; type: ADME; how it was run: as §1
Sequence of Cytochrome P450 3A4 (P08684 whole entry): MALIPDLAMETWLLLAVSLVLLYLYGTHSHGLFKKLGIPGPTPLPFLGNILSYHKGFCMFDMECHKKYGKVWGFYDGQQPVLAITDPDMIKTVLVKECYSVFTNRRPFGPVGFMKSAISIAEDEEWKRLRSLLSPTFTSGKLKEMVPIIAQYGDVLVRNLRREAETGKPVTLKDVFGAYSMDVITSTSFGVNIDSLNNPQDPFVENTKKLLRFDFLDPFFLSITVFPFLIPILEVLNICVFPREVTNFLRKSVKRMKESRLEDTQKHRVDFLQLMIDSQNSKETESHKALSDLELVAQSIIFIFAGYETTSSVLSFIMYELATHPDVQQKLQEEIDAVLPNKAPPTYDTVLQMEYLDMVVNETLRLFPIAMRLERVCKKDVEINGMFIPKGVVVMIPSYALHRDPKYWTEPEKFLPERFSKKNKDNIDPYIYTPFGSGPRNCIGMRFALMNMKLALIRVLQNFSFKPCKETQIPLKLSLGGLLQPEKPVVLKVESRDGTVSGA

[4] = biological target: Sodium-dependent serotonin transporter (Homo sapiens, UniProt P31645); test: Displacement of [N-methyl-3H]citalopram from human recombinant SERT expressed in pig LLCPK cells after 2 hrs by liquid scintillation counting; type: cell-based
Sequence of Sodium-dependent serotonin transporter (P31645 whole entry): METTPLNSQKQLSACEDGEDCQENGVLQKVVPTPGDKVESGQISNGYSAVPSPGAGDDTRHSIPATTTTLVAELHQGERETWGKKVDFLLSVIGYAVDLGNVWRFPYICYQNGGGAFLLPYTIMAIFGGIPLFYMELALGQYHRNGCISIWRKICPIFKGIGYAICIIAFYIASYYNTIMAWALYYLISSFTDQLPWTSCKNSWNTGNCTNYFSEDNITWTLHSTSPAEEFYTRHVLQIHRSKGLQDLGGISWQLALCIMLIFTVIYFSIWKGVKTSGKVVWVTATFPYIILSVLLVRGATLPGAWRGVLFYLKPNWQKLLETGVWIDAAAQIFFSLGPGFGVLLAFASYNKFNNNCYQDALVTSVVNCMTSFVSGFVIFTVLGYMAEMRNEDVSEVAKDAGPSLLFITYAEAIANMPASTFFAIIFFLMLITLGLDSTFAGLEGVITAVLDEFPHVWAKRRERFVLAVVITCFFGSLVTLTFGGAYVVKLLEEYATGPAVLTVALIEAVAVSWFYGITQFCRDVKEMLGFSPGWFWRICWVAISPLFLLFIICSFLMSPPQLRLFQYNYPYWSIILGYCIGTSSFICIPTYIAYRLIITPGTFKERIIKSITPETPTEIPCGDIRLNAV

Cytochrome P450 2D6 = Cytochrome P450 2D6 (Homo sapiens, UniProt P10635); test: Inhibition of human CYP2D6 after 10 mins; type: ADME; how it was run: as §1
Sequence of Cytochrome P450 2D6 (P10635 whole entry): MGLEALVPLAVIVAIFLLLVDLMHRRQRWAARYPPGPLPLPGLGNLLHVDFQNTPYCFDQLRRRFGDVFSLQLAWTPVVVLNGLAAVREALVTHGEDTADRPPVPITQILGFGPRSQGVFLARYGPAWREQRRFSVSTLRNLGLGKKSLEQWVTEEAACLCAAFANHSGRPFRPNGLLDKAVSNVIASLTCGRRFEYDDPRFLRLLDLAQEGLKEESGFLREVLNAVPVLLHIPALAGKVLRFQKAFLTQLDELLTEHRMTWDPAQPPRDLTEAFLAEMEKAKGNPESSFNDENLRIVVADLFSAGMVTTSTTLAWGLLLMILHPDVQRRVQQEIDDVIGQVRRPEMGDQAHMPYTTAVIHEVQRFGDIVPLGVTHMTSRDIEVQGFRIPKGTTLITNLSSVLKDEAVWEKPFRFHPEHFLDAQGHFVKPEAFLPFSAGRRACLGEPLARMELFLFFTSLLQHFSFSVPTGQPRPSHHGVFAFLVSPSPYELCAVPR

Cytochrome P450 1A2 = biological target: T1, Cytochrome P450 1A2 (Homo sapiens, UniProt P05177); test: Inhibition of human CYP1A2 after 10 mins; type: ADME; how it was run: as §1
T1 sequence (P05177 whole entry): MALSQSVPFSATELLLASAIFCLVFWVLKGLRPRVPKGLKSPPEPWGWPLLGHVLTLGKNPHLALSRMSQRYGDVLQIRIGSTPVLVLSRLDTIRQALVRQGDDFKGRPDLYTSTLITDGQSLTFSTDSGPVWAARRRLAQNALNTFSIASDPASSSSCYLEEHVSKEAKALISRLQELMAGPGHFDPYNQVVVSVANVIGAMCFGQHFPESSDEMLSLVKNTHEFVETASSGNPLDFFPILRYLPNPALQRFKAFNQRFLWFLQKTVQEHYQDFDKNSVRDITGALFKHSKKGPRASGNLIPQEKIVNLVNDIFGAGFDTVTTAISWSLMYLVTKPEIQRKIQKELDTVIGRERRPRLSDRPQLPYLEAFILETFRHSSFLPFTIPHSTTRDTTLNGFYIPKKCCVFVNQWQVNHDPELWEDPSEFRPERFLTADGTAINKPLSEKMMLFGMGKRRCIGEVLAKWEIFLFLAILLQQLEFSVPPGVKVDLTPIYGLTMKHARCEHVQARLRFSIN

Liver microsomes [5] = test: Intrinsic clearance in human liver microsomes assessed per gram of protein at 0.5 uM after 30 mins; type: ADME, Microsome; settings: 0.5 h
How it was run: (§2)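 Compound at 0.5 μM with liver microsomes (0.5 mg protein/mL) in 50 mM phosphate pH 7.4 at 37 °C, started with NADPH. Samples at 0, 3, 6, 9, 15 and 30 min were quenched in acetonitrile and analysed by HPLC-MS/MS. Cli came from the first-order elimination constant, scaled assuming 52.5 mg microsomal protein/g.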

Liver microsomes [6] = test: Intrinsic clearance in rat liver microsomes assessed per gram of protein at 0.5 uM after 30 mins; type: ADME, Microsome; settings: 0.5 h; how it was run: as §2
Rattus norvegicus [7] = test: Increase of extracellular dopamine level in CD rat medial prefrontal cortex at 3 mg/kg, ip measured up to 180 mins by microdialysis method; type: functional, organism-based; parameters: dose 3 mg/kg
How it was run: (§3)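 Probes of 2 or 4 mm were perfused with artificial CSF at 1.1 μL/min for 2 h, then dosing was 3 mg/kg ip. Dialysate was collected every 20 min into oxalic acid. NE, DA and 5-HT were measured by HPLC with electrochemical detection and expressed as percent of the mean of three basal samples.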

Rattus norvegicus [8] = test: Increase of extracellular dopamine level in CD rat nucleus accumbens at 3 mg/kg, ip measured up to 180 mins by microdialysis method; type: functional, organism-based; parameters: dose 3 mg/kg; how it was run: as §3
Rattus norvegicus [9] = test: Increase of extracellular serotonin level in CD rat nucleus accumbens at 3 mg/kg, ip measured up to 180 mins by microdialysis method; type: functional, organism-based; parameters: dose 3 mg/kg; how it was run: as §3
Rattus norvegicus [10] = test: Increase of extracellular norepinephrine level in CD rat medial prefrontal cortex at 3 mg/kg, ip measured up to 180 mins by microdialysis method; type: functional, organism-based; parameters: dose 3 mg/kg; how it was run: as §3
Rattus norvegicus [11] = test: Increase of extracellular serotonin level in CD rat medial […] at 3 mg/kg, ip measured up to 180 mins by microdialysis method; type: functional, organism-based; parameters: dose 3 mg/kg; how it was run: as §3
Rattus norvegicus [12] = test: Increase of extracellular norepinephrine level in CD rat nucleus accumbens at 3 mg/kg, ip measured up to 180 mins by microdialysis method; type: functional, organism-based; parameters: dose 3 mg/kg; how it was run: as §3
Mus musculus [13] = test: Potentiation of 5-hydroxytryptophan-induced stereotypic behavior in po dosed mouse administered 2 hrs before 5-hydroxytryptophan challenge measured for 30 mins; type: functional, organism-based
How it was run: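 Mice got oral drug 120 min before an ip 5-HTP challenge (100 mg/kg), then sat singly in a perspex box for scoring of stereotyped behaviour. Oral doses were 3, 10 and 30 mg/kg.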

Mus musculus [14] = test: Antidepressant like activity in mouse assessed as reduction of immobility time at 3 to 30 mg/kg, po administered 2 hrs before test measured during final 4 mins of the 6 mins session by forced swimming test; type: functional, organism-based

CN(C)CCCC1(c2ccc(F)cc2)OCc2cc(C#N)ccc21 (stereo not given)
Activity (Mus musculus [1]): Active

C=CCC(OC)[C@]12CNCC[C@]1(c1ccc(Cl)c(Cl)c1)C2 (mixture of isomers; form 1) [6-(3,4-DICHLOROPHENYL)-1-[1-(METHYLOXY)-3-BUTEN-1-YL]-3-AZABICYCLO[4.1.0]HEPTANE (DIASTEREOMERIC MIX)]
IC50 (Cytochrome P450 2C19): 3 µM | Ki [2]: 1.26 nM | IC50 (Cytochrome P450 2C9): 3 µM | Ki [3]: 1 nM | IC50 (Cytochrome P450 3A4): 3 µM | Ki [4]: 0.126 nM | IC50 (Cytochrome P450 2D6): 3 µM | IC50 (Cytochrome P450 1A2): 3 µM

COC[C@@]12CNCC[C@]1(c1ccc(Cl)c(Cl)c1)C2 (racemic) [GSK1360707]
IC50 (Cytochrome P450 2C19): 10 µM | Ki [2]: 25.1 nM | IC50 (Cytochrome P450 2C9): 10 µM | Ki [3]: 12.6 nM | IC50 (Cytochrome P450 3A4): 10 µM | Ki [4]: 1.58 nM | IC50 (Cytochrome P450 2D6): 3 µM | IC50 (Cytochrome P450 1A2): 10 µM

COC[C@@]12CCNC[C@]1(c1ccc(Cl)c(Cl)c1)C2 (racemic) [RAC-1-(3,4-DICHLOROPHENYL)-6-(METHOXYMETHYL)-2-AZABICYCLO[4.1.0]HEPTANE (ENANTIOMERS)]
Ki [2]: 126 nM | CL (Liver microsomes [5]): 1.4 mL/min/g | Ki [3]: 200 nM | Ki [4]: 31.6 nM | CL (Liver microsomes [6]): 1.8 mL/min/g

COC[C@@]12CNCC[C@]1(c1ccc(Cl)c(Cl)c1)C2 (relative stereo; 17)
Activity (Rattus norvegicus [7]): Active | Activity (Rattus norvegicus [8]): Active | Activity (Rattus norvegicus [9]): Active | Activity (Rattus norvegicus [10]): Active | Activity (Rattus norvegicus [11]): Active | Activity (Rattus norvegicus [12]): Active | Activity (Mus musculus [13]): Dose-dependent effect | Activity (Mus musculus [14]): Active

COC[C@@]12CNCC[C@]1(c1ccc(Cl)c(Cl)c1)C2 (relative stereo; 18) [GSK1360707]
IC50 (Cytochrome P450 2C19): 10 µM | Ki [2]: 100 nM | IC50 (Cytochrome P450 2C9): 10 µM | CL (Liver microsomes [5]): 1.4 mL/min/g | Ki [3]: 126 nM | IC50 (Cytochrome P450 3A4): 10 µM | Ki [4]: 20 nM | IC50 (Cytochrome P450 2D6): 3 µM | CL (Liver microsomes [6]): 1.8 mL/min/g | IC50 (Cytochrome P450 1A2): 10 µM

COC[C@@]12CNCC[C@]1(c1ccc3ccccc3c1)C2 (single isomer, unassigned; 28) [1-(METHOXYMETHYL)-6-(NAPHTHALEN-2-YL)-3-AZABICYCLO[4.1.0]HEPTANE (ENANTIOMERIC MIX)]
IC50 (Cytochrome P450 2C19): 8 µM | Ki [2]: 12.6 nM | IC50 (Cytochrome P450 2C9): 8 µM | CL (Liver microsomes [5]): 1.2 mL/min/g | Ki [3]: 10 nM | IC50 (Cytochrome P450 3A4): 8 µM | Ki [4]: 0.126 nM | IC50 (Cytochrome P450 2D6): 8 µM | CL (Liver microsomes [6]): 17 mL/min/g | IC50 (Cytochrome P450 1A2): 8 µM
